Measured values reported in ChEMBL document CHEMBL1165965, “Synthesis and structure-activity relationships of 1,2,3,4-tetrahydropyrido[2,3-b]pyrazines as potent and selective inhibitors of the anaplastic lymphoma kinase” (Bioorg Med Chem, 2010).

Key:
[1] = biological target: T1, Serine/threonine-protein kinase ICK (Homo sapiens) (UniProt Q9UPZ9); test: Inhibition of ICK at 1 uM
T1 sequence (whole entry): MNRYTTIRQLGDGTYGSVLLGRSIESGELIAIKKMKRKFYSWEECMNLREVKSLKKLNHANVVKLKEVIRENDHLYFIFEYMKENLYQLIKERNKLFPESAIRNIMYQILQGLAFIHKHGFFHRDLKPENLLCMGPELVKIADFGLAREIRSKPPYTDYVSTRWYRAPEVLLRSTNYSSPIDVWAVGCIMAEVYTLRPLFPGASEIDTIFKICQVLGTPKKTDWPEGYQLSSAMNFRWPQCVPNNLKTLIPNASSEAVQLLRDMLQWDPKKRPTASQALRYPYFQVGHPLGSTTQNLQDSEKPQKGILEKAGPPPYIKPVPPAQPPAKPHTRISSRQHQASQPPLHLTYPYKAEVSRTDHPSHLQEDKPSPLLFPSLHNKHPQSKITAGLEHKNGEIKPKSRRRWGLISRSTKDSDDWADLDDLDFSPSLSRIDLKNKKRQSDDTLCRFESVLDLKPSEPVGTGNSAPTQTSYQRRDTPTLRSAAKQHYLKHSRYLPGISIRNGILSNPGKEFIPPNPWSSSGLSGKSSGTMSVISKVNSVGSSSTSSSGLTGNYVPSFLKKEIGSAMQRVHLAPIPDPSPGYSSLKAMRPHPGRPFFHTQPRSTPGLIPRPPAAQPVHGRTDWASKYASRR

[2] = biological target: T2, Inhibitor of nuclear factor kappa-B kinase subunit beta (Homo sapiens) (UniProt O14920); test: Inhibition of IKK-beta at 1 uM
T2 sequence (whole entry): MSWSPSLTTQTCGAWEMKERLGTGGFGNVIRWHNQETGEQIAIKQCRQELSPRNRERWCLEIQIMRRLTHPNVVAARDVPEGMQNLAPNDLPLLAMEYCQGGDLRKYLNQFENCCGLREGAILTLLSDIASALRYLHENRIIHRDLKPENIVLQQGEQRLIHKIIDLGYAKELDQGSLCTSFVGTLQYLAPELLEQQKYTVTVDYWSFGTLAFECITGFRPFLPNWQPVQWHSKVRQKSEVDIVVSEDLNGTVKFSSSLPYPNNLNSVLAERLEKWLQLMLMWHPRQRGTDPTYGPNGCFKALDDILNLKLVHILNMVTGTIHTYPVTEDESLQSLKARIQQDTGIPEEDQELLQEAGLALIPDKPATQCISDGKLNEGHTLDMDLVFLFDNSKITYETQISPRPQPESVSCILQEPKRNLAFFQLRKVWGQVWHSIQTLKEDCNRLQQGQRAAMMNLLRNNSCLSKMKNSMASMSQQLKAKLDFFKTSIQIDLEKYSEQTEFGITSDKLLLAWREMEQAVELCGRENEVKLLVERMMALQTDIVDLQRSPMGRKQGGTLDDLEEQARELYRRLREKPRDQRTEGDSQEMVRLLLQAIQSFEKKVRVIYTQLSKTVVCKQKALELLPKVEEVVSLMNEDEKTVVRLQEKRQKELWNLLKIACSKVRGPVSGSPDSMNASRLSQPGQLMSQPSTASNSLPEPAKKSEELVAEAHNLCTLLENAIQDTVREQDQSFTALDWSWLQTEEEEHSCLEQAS

[3] = biological target: Serine/threonine-protein kinase PAK 1 (Homo sapiens) (UniProt Q13153); test: Inhibition of PAK1 at 1 uM
[4] = biological target: T3, cGMP-dependent protein kinase 1 (Homo sapiens) (UniProt Q13976); test: Inhibition of PRKG1 at 1 uM
T3 sequence (whole entry): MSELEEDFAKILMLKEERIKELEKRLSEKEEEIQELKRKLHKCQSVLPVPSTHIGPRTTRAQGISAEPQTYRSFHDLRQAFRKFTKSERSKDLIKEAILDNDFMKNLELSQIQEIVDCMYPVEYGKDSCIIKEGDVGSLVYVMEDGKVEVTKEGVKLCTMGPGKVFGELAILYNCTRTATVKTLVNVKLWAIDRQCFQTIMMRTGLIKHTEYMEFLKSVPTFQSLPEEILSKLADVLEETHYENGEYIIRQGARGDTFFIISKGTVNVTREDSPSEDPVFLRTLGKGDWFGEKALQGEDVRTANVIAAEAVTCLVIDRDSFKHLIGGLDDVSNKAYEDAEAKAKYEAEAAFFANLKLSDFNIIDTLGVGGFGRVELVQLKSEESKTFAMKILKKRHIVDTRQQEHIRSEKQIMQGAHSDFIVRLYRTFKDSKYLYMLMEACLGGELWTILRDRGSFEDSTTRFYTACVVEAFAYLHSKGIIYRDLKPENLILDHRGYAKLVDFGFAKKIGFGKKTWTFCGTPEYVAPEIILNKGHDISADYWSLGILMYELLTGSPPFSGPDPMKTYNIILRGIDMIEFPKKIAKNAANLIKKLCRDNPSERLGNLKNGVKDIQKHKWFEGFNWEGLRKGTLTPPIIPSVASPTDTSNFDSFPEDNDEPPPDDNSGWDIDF

[5] = biological target: T4, cAMP-dependent protein kinase catalytic subunit PRKX (Homo sapiens) (UniProt P51817); test: Inhibition of PRKX at 1 uM
T4 sequence (whole entry): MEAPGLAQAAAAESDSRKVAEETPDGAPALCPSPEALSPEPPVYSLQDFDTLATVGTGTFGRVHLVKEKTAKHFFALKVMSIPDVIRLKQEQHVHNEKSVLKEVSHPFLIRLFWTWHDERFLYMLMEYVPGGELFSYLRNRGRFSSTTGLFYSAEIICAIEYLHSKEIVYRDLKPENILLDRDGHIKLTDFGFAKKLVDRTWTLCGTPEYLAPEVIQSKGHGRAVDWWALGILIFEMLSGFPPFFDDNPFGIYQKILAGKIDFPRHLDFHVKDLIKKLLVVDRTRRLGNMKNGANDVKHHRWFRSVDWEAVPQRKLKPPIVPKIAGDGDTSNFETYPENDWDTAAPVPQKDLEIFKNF

[6] = biological target: Rho-associated protein kinase 1 (Homo sapiens) (UniProt Q13464); test: Inhibition of ROCK1 at 1 uM
[7] = biological target: Ribosomal protein S6 kinase alpha-2 (Homo sapiens) (UniProt Q15349); test: Inhibition of RPS6KA2 C-terminal domain2 at 1 uM
[8] = biological target: Serine/threonine-protein kinase 32B (Homo sapiens) (UniProt Q9NY57); test: Inhibition of YANK2 at 1 uM
[9] = biological target: Tyrosine-protein kinase Yes (Homo sapiens) (UniProt P07947); test: Inhibition of YES at 1 uM
[10] = biological target: Cyclin-dependent kinase 8 (Homo sapiens) (UniProt P49336); test: Inhibition of CDK8 at 1 uM
[11] = biological target: Epidermal growth factor receptor (Homo sapiens) (UniProt P04626+P00533+Q15303+P21860); test: Inhibition of EGFR S752-I759del mutant at 1 uM; type: protein assay
Method in brief: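 Single-concentration screen using Ambit Bioscience KINOMEscan technology across a panel of 250–400 kinases. Per-kinase inhibition from this screen was summarized as S(90), the fraction of kinases inhibited by more than 90%.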

Measured: inhibition

Sequence of Serine/threonine-protein kinase 32B (Homo sapiens) (Q9NY57 whole entry): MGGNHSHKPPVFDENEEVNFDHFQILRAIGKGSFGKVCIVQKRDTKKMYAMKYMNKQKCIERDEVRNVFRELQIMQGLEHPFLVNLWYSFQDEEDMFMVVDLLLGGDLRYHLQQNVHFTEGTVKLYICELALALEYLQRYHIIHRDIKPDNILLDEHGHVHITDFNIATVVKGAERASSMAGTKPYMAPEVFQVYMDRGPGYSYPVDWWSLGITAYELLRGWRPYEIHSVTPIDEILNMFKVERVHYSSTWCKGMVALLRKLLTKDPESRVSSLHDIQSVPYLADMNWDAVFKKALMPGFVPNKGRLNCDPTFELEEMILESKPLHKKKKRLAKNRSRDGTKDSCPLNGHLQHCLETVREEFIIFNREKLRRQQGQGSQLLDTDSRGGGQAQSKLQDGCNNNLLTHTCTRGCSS
Sequence of Cyclin-dependent kinase 8 (Homo sapiens) (P49336 whole entry): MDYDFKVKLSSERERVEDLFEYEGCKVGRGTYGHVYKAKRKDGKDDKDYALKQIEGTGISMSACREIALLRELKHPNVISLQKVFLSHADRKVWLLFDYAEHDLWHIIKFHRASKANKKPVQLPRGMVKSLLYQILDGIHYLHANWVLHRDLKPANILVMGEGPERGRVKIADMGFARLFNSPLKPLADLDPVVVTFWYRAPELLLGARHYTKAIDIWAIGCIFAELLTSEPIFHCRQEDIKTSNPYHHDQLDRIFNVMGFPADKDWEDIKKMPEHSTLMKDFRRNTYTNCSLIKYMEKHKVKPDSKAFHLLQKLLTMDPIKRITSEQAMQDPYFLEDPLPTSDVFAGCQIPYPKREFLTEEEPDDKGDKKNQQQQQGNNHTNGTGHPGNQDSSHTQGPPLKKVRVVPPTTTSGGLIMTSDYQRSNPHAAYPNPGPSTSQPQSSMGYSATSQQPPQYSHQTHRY
Sequence of Ribosomal protein S6 kinase alpha-2 (Homo sapiens) (Q15349 whole entry, the tested form may be a part): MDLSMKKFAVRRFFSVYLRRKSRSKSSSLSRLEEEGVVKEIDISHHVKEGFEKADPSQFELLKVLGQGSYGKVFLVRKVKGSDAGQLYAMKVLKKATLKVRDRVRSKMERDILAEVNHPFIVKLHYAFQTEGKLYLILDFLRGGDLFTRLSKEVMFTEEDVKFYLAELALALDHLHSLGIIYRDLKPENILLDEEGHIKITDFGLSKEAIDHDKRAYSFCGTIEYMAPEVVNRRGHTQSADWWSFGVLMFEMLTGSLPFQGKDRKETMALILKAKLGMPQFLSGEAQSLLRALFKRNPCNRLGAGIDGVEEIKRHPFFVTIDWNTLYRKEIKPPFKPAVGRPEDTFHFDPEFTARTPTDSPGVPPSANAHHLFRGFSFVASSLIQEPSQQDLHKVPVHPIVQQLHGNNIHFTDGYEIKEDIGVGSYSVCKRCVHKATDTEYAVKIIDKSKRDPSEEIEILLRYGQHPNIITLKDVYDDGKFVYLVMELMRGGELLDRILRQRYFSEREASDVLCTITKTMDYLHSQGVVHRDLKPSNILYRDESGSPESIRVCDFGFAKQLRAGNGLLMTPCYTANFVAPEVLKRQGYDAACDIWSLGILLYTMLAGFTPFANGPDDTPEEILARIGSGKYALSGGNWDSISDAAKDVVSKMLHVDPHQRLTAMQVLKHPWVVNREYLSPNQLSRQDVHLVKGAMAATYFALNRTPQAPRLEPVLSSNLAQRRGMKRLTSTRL
Sequence of Tyrosine-protein kinase Yes (Homo sapiens) (P07947 2-543 limits assumed): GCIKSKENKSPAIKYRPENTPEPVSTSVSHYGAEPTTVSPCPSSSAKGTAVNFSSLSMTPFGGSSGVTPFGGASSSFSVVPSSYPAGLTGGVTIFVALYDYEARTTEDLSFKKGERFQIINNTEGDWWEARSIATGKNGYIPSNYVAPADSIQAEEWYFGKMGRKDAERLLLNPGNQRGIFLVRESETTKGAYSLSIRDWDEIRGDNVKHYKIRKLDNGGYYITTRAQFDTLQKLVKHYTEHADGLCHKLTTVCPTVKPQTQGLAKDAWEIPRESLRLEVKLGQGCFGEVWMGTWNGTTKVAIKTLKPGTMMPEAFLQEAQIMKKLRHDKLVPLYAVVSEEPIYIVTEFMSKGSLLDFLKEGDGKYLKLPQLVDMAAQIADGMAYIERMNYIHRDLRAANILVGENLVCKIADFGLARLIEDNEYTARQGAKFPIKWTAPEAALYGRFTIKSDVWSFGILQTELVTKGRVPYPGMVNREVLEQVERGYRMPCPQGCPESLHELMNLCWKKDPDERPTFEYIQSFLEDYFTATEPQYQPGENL
Sequence of Rho-associated protein kinase 1 (Homo sapiens) (Q13464 2-1354 limits assumed): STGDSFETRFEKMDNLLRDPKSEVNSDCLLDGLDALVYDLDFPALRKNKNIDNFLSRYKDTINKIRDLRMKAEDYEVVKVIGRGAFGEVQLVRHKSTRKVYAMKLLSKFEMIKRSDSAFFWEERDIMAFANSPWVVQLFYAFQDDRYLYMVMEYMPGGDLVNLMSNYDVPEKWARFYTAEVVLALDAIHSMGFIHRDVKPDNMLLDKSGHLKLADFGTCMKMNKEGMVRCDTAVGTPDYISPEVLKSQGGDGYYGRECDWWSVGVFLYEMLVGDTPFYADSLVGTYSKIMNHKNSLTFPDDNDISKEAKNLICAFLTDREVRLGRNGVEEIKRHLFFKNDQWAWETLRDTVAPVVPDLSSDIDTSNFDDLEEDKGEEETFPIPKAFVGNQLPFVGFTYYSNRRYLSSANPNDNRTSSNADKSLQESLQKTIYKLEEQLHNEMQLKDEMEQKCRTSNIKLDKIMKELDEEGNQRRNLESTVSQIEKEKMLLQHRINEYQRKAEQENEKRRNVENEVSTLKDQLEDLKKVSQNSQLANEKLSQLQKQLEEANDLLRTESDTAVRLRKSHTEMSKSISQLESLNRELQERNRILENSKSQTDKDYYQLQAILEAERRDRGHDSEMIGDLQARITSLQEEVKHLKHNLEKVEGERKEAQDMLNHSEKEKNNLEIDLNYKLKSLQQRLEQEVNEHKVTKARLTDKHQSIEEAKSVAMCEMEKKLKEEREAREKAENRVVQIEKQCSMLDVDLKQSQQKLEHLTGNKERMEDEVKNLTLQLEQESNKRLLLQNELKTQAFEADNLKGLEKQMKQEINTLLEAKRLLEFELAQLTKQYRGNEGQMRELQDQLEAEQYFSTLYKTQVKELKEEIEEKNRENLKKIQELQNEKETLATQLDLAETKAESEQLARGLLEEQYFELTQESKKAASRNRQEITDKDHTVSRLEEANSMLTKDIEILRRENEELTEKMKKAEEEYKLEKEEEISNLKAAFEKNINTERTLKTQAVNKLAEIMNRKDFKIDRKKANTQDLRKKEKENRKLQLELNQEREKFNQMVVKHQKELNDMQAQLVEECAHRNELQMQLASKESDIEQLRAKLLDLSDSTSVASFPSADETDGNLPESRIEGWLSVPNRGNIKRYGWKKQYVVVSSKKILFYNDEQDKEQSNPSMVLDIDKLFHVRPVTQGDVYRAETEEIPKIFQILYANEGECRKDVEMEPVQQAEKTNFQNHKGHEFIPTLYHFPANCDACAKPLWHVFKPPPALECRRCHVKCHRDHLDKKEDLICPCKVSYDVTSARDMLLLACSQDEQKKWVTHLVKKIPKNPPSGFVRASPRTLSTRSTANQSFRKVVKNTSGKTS
Sequence of Serine/threonine-protein kinase PAK 1 (Homo sapiens) (Q13153 whole entry): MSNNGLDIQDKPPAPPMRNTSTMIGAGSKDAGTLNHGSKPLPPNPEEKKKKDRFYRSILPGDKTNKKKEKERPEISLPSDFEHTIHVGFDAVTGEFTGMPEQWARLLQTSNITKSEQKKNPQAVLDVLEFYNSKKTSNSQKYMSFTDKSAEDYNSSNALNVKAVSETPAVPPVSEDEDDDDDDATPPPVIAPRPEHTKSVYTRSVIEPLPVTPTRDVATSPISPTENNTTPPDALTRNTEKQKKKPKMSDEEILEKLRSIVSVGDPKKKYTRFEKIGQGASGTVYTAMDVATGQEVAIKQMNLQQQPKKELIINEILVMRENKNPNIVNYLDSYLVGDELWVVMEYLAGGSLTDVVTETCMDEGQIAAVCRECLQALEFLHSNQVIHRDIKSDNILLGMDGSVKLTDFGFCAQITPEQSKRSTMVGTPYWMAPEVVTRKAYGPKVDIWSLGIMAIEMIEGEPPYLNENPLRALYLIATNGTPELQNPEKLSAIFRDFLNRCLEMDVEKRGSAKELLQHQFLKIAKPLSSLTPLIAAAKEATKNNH

CN1CCN(c2ccc(-c3cnc4c(c3)N(Cc3cc(F)ccc3F)CCN4)cn2)CC1
< 50%: all assays above

CC(=O)N1CCN(c2cc(-c3cnc4c(c3)N(Cc3cc(Cl)ccc3C(F)(F)F)CCN4)ccn2)CC1
< 50%: all assays above

CN1CCN(c2ccc(-c3cnc4c(c3)N(Cc3c(F)ccc(F)c3Cl)CCN4)cn2)CC1
< 50%: all assays above

FC(F)(F)c1ccc(Cl)cc1CN1CCNc2ncc(-c3ccnc(N4CCNCC4)c3)cc21
< 50%: all assays above

CN1CCN(c2ccc(-c3cnc4c(c3)N(Cc3cc(Cl)ccc3Cl)CCN4)cn2)CC1
< 50%: all assays above

O=C(c1ccc(-c2cnc3c(c2)N(Cc2cc(Cl)ccc2C(F)(F)F)CCN3)cc1)N1CCC(N2CCCC2)CC1
not listed: [1] | [2] | [6] | [10]
< 50%: all other assays above

O=C(O)c1ccc(-c2cnc3c(c2)N(Cc2cc(Cl)ccc2C(F)(F)F)CCN3)cc1
not listed: [1] | [2] | [6] | [10]
< 50%: all other assays above

CN1CCN(c2ccc(-c3cnc4c(c3)N(Cc3cc(Cl)ccc3C(F)(F)F)CCN4)cn2)CC1
< 50%: all assays above

O=C(c1ccc(-c2cnc3c(c2)N(Cc2cc(Cl)ccc2C(F)(F)F)CCN3)cc1)N1CCCCC1
not listed: [1] | [2] | [6] | [10]
< 50%: all other assays above

COC1CCN(C(=O)c2ccc(-c3cnc4c(c3)N(Cc3cc(Cl)ccc3C(F)(F)F)CCN4)cc2)CC1
not listed: [1] | [2] | [6] | [10]
< 50%: all other assays above
